Data: article PMC6675461 (Bioorganic & medicinal chemistry, 2009)
Counter-ions that a name gives are not always drawn. Like-named read-outs stand apart in the source and are kept apart here.

How the values were obtained:
[1] = system: four prostate cancer cell lines (DU 145, PC-3, LNCaP, PPC-1); test: SRB assay, average over prostate cancer cell lines and selectivity vs RH7777; type: cell-based, human; conditions: for IC50: Homo sapiens, RH7777, read-out: Aver. (average IC50 of four prostate cells IC50s)
Method in brief: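 The control line was LPL receptor-negative RH7777 in DMEM/10% FBS. The prostate IC50s were averaged. Selectivity = IC50 in RH7777 divided by the average tumor-cell IC50.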

[2] = system: three melanoma cell lines (B16-F1, A375, WM-164); test: SRB assay, average over melanoma cell lines and selectivity vs fibroblast; type: cell-based, human, mouse; conditions: Fibroblast
[3] = read-out: Aver. (average IC50 of three melanoma cells IC50s)
[4] = read-out: IC50 range over melanoma cell lines

| Structure (SMILES) | fold more potent than 1a against prostate cancer cells ([1]; from average IC50) [fold] | IC50 [1] [µM] | IC50 [2, 3] [µM] | IC50 [2, 4] [µM] |
| --- | --- | --- | --- | --- |
| CCCCCCCCCCCCCCCCCCNC(=O)[C@@H]1CSC(c2cc(OC)c(OC)c(OC)c2)N1 (mixture of isomers) [Compound 3aa, (2RS,4R)-2-(3,4,5-Trimethoxy-phenyl)-thiazolidine-4-carboxylic acid octadecylamide] | 2.4 |  |  |  |
| CCCCCCCCCCCCCCCCCCNC(=O)[C@@H]1CSC(c2ccc(OC)c(OC)c2)N1 (mixture of isomers) [Compound 3ba, (2RS,4R)-2-(3,4-Dimethoxy-phenyl)-thiazolidine-4-carboxylic acid octadecylamide] |  | 3.2 | 8 |  |
| CCCCCCCCC/C=C/CCCCCCCNC(=O)[C@@H]1CSC(c2ccc(OC)c(OC)c2)N1 (mixture of isomers) [Compound 3bc, (2RS,4R)-2-(3,4-Dimethoxy-phenyl)-thiazolidine-4-carboxylic acid (E)-octadec-8-enylamide] |  | 1.2 |  |  |
| CCCCCCCCCCCCCCCCNC(=O)[C@@H]1CSC(c2ccccc2OC)N1 (mixture of isomers) [Compound 3ca, (2RS,4R)-2-(2-Methoxy-phenyl)-thiazolidine-4-carboxylic acid hexadecylamide] |  | 4.8 | 3.2 |  |
| CCCCCCCCCCCCCCCCNC(=O)[C@@H]1CSC(c2cccc(OC)c2)N1 (mixture of isomers) [Compound 3da, (2RS,4R)-2-(3-Methoxy-phenyl)-thiazolidine-4-carboxylic acid hexadecylamide] |  | 0.7 | 2 |  |
| CCCCCCCCCCCCCCCCNC(=O)[C@@H]1CSC(c2ccc(OC)cc2)N1 (mixture of isomers) [Compound 3ea, (2RS,4R)-2-(4-Methoxy-phenyl)-thiazolidine-4-carboxylic acid hexadecylamide] |  | 1.6 | 1.6 |  |
| CCCCCCCCCCCCCCCCNC(=O)[C@@H]1CSC(c2ccc(N(C)C)cc2)N1 (mixture of isomers) [Compound 3fa, (2RS,4R)-2-(4-Dimethylamino-phenyl)-thiazolidine-4-carboxylic acid hexadecylamide] |  | 2.8 |  |  |
| CCCCCCCCCCCCCCCCNC(=O)[C@@H]1CSC(c2ccccc2NC(C)=O)N1 (mixture of isomers) [Compound 3ga, (2RS,4R)-2-(2-Acetylamino-phenyl)-thiazolidine-4-carboxylic acid hexadecylamide] |  | 3 | 7.1 |  |
| CC(=O)Nc1ccc(C2N[C@H](C(=O)NC34CC5CC(CC(C5)C3)C4)CS2)cc1 (mixture of isomers) [Compound 3ib, (2RS,4R)-2-(4-Acetylamino-phenyl)-thiazolidine-4-carboxylic acid adamantan-1-ylamide] |  |  | 120 |  |
| CC(=O)Nc1ccc(C2N[C@H](C(=O)NC3C4CC5CC(C4)CC3C5)CS2)cc1 (mixture of isomers) [Compound 3ic, (2RS,4R)-2-(4-Acetylamino-phenyl)-thiazolidine-4-carboxylic acid adamantan-2-ylamide] |  |  | 79.5 |  |
| CC(=O)Nc1ccc(C2N[C@H](C(=O)Nc3ccc(-c4ccccc4)cc3)CS2)cc1 (mixture of isomers) [Compound 3if, (2RS,4R)-2-(4-Acetylamino-phenyl)-thiazolidine-4-carboxylic acid biphenyl-4-ylamide] |  |  | 5.3 |  |
| CCCCCCCCC#CCCCCCCCCCNC(=O)[C@@H]1CSC(c2ccc(NC(C)=O)cc2)N1 (mixture of isomers) [Compound 3ii, (2RS,4R)-2-(4-Acetylamino-phenyl)-thiazolidine-4-carboxylic acid nonadec-10-ynylamide] |  | 1.7 |  |  |
| CCCCCCCCCCCCCCCCNC(=O)[C@@H]1CSC(c2ccccc2)N1 (mixture of isomers) [Compound 3ja, (2RS,4R)-2-Phenyl-thiazolidine-4-carboxylic acid hexadecylamide] |  |  |  | 0.7 to 2.1 |
| CCCCCCCCC/C=C\CCCCCCCNC(=O)[C@@H]1CSC(c2ccccc2)N1 (mixture of isomers) [Compound 3jb, (2RS,4R)-2-Phenyl-thiazolidine-4-carboxylic acid (Z)-octadec-8-enylamide] |  | 1.7 | 4.4 |  |
| CCCCCCCCCCCCCCCCOC(=O)[C@@H]1CSC(c2ccc(NC(C)=O)cc2)N1 (mixture of isomers) [Compound 5, (2RS,4R)-2-(4-Acetylamino-phenyl)-thiazolidine-4-carboxylic acid hexadecyl ester] |  |  | 29.5 |  |
| CCCCCCCCCCCCCCCCNC[C@@H]1CSC(c2ccccc2)N1 (mixture of isomers) [Compound 8a, (2RS,4R)-Hexadecyl-(2-phenyl-thiazolidin-4-ylmethyl)-amine hydrochloride] |  |  | 7.5 |  |
| CCCCCCCCCCCCCCCCNC(=O)[C@@H]1CSC(c2ccc(N)cc2)N1 (mixture of isomers) [Compound 13b, (2RS,4R)-2-(4-Amino-phenyl)-thiazolidine-4-carboxylic acid hexadecylamide] |  | 1.8 |  |  |
| CCCCCCCCCCCCCCCCNC(=O)[C@@H]1CSC(c2ccc(NS(C)(=O)=O)cc2)N1 (mixture of isomers) [Compound 15a, (2RS,4R)-2-(4-Methanesulfonylaminophenyl)-thiazolidine-4-carboxylic acid hexadecylamide] |  |  | 60.9 | 5.7 to 114 |
| CCCCCCCCCCCCCCCCNC(=O)[C@@H]1CSC(c2ccc(NC(N)=O)cc2)N1 (mixture of isomers) [Compound 15c, (2RS,4R)-2-(4-Ureido-phenyl)-thiazolidine-4-carboxylic acid hexadecylamide] |  | 2 | 3.9 |  |
| CCCCCCCCC/C=C\CCCCCCCNC(=O)[C@@H]1CSC(c2cc(OC)c(OC)c(OC)c2)N1 (stereo partly drawn) [Compound 3ab, (2RS,4R)-2-(3,4,5-Trimethoxy-phenyl)-thiazolidine-4-carboxylic acid octadec-8-cis-enylamide] |  | 1 | 2.8 |  |
| CCCCCCCCC/C=C/CCCCCCCNC(=O)[C@@H]1CSC(c2cc(OC)c(OC)c(OC)c2)N1 (stereo partly drawn) [Compound 3ac, (2RS,4R)-2-(3,4,5-Trimethoxy-phenyl)-thiazolidine-4-carboxylic acid octadec-8-trans-enylamide] |  | 0.8 | 2 |  |
| CC(=O)Nc1ccc(C2N[C@H](C(=O)Nc3ccc4cc5ccccc5cc4c3)CS2)cc1 (stereo partly drawn) [Compound 3ie] |  | 1 | 3.4 |  |
| CCCCCCCCCCCCCCCCNC(=O)[C@@H]1CSC(c2ccc(NC(=O)CCl)cc2)N1 (stereo partly drawn) [Compound 15b, (2RS,4R)-2-[4-(2-Chloro-acetylamino)-phenyl]-thiazoli-dine-4-carboxylic acid hexadecylamide] |  | 1 | 39.8 | 5.7 to 114 |
| CCCCCCCCCCCCCCCCNC(=O)[C@@H](N)CSC [Compound 16a, (2R)-2-Amino-N-hexadecyl-3-methylsulfanyl-propion-amide] |  |  |  | 12.9 to 14.4 |
| CCCCCCCCCCCCCCCCNC(=O)[C@@H](N)CSCc1ccccc1 [Compound 16c, (2R)-2-Amino-3-benzylsulfanyl-N-hexadecyl-propionamide] |  |  |  | 12.8 to 15.1 |
| CCCCCCCCCCCCCCCCNC(=O)CNCc1ccc(NC(C)=O)cc1 [Compound 16d, 2-(4-Acetylamino-benzylamino)-N-hexadecyl-acetamide] |  |  |  | 10.2 to 11.9 |
